Laboratory results taken from ChEMBL document CHEMBL1128216, “Rational design and synthesis of small molecule, non-oligosaccharide selectin inhibitors: (alpha-D-mannopyranosyloxy)biphenyl-substituted carboxylic acids” (J Med Chem, 1995).
Values belong to the compound of their own block, whether it stands above or below them.

Legend:
E-selectin = biological target: T1, E-selectin (Homo sapiens, UniProt P16581); test: In vitro inhibition of HL60 (human leukemia) cell binding to human recombinant e-selectin.; type: cell-based, HL-60
T1 sequence (P16581 whole entry): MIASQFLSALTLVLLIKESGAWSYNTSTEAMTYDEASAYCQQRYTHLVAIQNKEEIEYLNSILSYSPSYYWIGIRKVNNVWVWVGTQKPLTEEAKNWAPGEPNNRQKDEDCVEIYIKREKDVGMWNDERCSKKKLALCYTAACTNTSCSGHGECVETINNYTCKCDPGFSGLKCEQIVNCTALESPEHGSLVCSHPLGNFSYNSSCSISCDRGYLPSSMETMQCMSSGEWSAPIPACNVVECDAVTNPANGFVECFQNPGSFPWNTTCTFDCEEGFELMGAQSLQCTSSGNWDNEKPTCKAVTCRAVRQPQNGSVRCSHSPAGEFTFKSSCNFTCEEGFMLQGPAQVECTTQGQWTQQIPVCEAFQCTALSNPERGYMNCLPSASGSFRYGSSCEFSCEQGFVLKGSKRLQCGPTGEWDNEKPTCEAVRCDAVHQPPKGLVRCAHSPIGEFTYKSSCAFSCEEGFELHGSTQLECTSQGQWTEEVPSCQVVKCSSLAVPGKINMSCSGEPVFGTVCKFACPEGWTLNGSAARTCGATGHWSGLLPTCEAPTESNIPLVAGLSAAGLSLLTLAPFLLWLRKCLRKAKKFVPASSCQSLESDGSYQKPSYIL
Outline: (§1)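 Human E-selectin (lectin, EGF and two complement repeats) fused to mouse IgG was captured on anti-mouse IgG magnetic beads overnight at 4 °C. Wells were pre-blocked with 3% BSA/PBS. Compound in PBS was mixed with calcein-labelled HL60 cells (10⁷/mL, RPMI 1640 + 10% FCS) and beads (4 × 10⁶/mL) for 10 min at room temperature. Unbound cells were removed magnetically with two PBS washes, and bound cells were lysed in 1% NP40.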

[1] = biological target: T2, P-selectin (Homo sapiens) (UniProt P16109); test: In vitro inhibitory activity against sialyl Lewis X expressing HL60 cell binding Selectin P at 20 mM concentration; type: cell-based; conditions: HL-60
T2 sequence (whole entry): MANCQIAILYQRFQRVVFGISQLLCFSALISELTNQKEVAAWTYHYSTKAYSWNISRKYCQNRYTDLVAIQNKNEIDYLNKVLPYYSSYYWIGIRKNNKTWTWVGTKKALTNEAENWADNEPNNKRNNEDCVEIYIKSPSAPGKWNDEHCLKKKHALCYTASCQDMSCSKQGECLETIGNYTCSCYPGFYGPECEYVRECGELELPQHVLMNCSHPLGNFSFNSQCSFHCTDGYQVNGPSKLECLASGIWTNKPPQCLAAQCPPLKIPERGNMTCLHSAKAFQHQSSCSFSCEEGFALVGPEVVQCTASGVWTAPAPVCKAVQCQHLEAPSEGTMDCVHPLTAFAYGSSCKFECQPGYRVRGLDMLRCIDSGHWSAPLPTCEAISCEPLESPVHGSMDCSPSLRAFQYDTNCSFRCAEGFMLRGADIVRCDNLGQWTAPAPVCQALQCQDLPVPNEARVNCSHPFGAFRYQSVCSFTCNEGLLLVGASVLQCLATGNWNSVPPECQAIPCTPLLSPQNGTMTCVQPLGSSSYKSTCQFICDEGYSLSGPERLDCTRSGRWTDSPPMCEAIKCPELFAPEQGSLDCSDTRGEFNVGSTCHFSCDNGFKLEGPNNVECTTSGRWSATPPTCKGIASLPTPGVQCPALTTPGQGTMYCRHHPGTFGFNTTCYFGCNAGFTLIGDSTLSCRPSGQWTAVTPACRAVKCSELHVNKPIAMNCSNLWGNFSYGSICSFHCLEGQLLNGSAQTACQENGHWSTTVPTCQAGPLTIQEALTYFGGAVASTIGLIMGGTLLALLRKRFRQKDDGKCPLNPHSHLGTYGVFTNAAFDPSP

[2] = biological target: T3, L-selectin (Mus musculus) (UniProt P18337); test: In vitro inhibitory activity against sialyl Lewis X expressing HL60 cell binding to Selectin L at 5 mM concentration; type: cell-based; conditions: HL-60
T3 sequence (whole entry): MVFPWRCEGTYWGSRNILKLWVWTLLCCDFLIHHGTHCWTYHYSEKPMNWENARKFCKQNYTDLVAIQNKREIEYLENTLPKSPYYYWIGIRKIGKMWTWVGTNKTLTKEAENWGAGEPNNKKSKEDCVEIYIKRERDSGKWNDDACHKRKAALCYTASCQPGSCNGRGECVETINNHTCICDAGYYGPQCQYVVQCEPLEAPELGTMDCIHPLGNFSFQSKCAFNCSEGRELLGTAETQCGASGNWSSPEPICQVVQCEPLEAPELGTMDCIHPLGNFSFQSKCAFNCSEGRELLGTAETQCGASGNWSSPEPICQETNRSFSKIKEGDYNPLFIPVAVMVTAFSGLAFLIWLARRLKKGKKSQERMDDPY

[3] = biological target: T3, L-selectin (Mus musculus); test: In vitro inhibitory activity against sialyl Lewis X expressing HL60 cell binding to Selectin L at 6 mM concentration; type: cell-based; conditions: HL-60
P-selectin = biological target: T4, P-selectin (Homo sapiens, UniProt P16109); test: In vitro inhibitory activity against sialyl Lewis X expressing HL60 cell binding Selectin P; type: cell-based, HL-60
T4 sequence (P16109 whole entry): T2 sequence (whole entry)

L-selectin = biological target: T5, L-selectin (Mus musculus, UniProt P18337); test: In vitro inhibitory activity against sialyl Lewis X expressing HL60 cell binding Selectin L; type: cell-based, HL-60
T5 sequence (P18337 whole entry): T3 sequence (whole entry)

[4] = biological target: T6, E-selectin (Homo sapiens) (UniProt P16581); test: In vitro inhibitory activity against sialyl Lewis X expressing HL60 cell binding to recombinant human E-selectin at 40 mM concentration; type: cell-based; conditions: HL-60; outline: as §1
T6 sequence (whole entry): T1 sequence (P16581 whole entry)

[5] = biological target: T6, E-selectin (Homo sapiens); test: In vitro inhibitory activity against sialyl Lewis X expressing HL60 cell binding to recombinant human E-selectin at 1 mM concentration; type: cell-based; conditions: HL-60; outline: as §1
[6] = biological target: T3, L-selectin (Mus musculus); test: In vitro inhibitory activity against sialyl Lewis X expressing HL60 cell binding Selectin L at 6 mM concentration; type: cell-based; conditions: HL-60
[7] = biological target: T3, L-selectin (Mus musculus); test: In vitro inhibitory activity against sialyl Lewis X expressing HL60 cell binding to Selectin L at 7 mM concentration; type: cell-based; conditions: HL-60
[8] = biological target: T3, L-selectin (Mus musculus); test: In vitro inhibitory activity against sialyl Lewis X expressing HL60 cell binding to L-selectin at 6 mM concentration; type: cell-based; conditions: HL-60
[9] = biological target: T2, P-selectin (Homo sapiens); test: In vitro inhibitory activity against sialyl Lewis X expressing HL60 cell binding Selectin P at 10 mM concentration; type: cell-based; conditions: HL-60
[10] = biological target: T6, E-selectin (Homo sapiens); test: In vitro inhibitory activity against sialyl Lewis X expressing HL60 cell binding to recombinant human E-selectin at 16.3 mM concentration; type: cell-based; conditions: HL-60; outline: as §1
[11] = biological target: T2, P-selectin (Homo sapiens); test: In vitro inhibitory activity against sialyl Lewis X expressing HL60 cell binding Selectin P at 4 mM concentration; type: cell-based; conditions: HL-60
[12] = biological target: T3, L-selectin (Mus musculus); test: In vitro inhibitory activity against sialyl Lewis X expressing HL60 cell binding Selectin L at 1 mM concentration; type: cell-based; conditions: HL-60
[13] = biological target: T2, P-selectin (Homo sapiens); test: In vitro inhibitory activity against sialyl Lewis X expressing HL60 cell binding Selectin P at 23 mM concentration; type: cell-based; conditions: HL-60

SMILES: OC[C@H]1O[C@H](Oc2ccccc2-c2cccc(Cc3nnn[nH]3)c2)[C@@H](O)[C@H](O)[C@@H]1O
- inhibition [4]: 17%

SMILES: O=C(N[C@H](Cc1ccccc1)C(=O)O)c1cccc(-c2ccccc2O[C@H]2O[C@H](CO)[C@@H](O)[C@@H](O)[C@@H]2O)c1
- inhibition [5]: 14%
- inhibition [6]: 0%
- inhibition [1]: 5%

SMILES: CC(C(=O)O)c1cccc(-c2ccccc2O[C@H]2O[C@H](CO)[C@@H](O)[C@@H](O)[C@@H]2O)c1 (stereo in doubt; 9s) [listing 1 of 2 here]
- IC50 (E-selectin): 20 mM

SMILES: CC(C(=O)O)c1cccc(-c2ccccc2O[C@H]2O[C@H](CO)[C@@H](O)[C@@H](O)[C@@H]2O)c1 (stereo in doubt; 9s) [listing 2 of 2 here]
- inhibition [3]: 0%
- inhibition [9]: 30%

SMILES: O=C(O)CC(NC(=O)c1ccc(-c2ccccc2O[C@H]2O[C@H](CO)[C@@H](O)[C@@H](O)[C@@H]2O)cc1)C(=O)O (stereo partly drawn)
- IC50 (P-selectin): 2 mM
- IC50 (L-selectin): 5 mM
- inhibition [10]: 0%

SMILES: O=C(O)CCC(NC(=O)c1ccc(-c2ccccc2O[C@H]2O[C@H](CO)[C@@H](O)[C@@H](O)[C@@H]2O)cc1)C(=O)O (stereo partly drawn)
- inhibition [11]: 35%
- IC50 (E-selectin): 32 mM
- inhibition [12]: 0%

SMILES: CCOP(=O)(O)CCCc1cccc(-c2ccccc2O[C@H]2O[C@H](CO)[C@@H](O)[C@@H](O)[C@@H]2O)c1
- IC50 (E-selectin): 34.4 mM
- IC50 (P-selectin): 12.4 mM

More lines, now with the values ahead:

- IC50 (E-selectin): 3.8 mM
- inhibition [1]: 0%
- inhibition [2]: 0%
SMILES: O=C(N[C@@H](Cc1ccccc1)C(=O)O)c1ccc(-c2ccccc2O[C@H]2O[C@H](CO)[C@@H](O)[C@@H](O)[C@@H]2O)cc1

- inhibition [3]: 0%
- IC50 (E-selectin): 2.6 mM
- inhibition [1]: 0%
SMILES: O=C(O)Cc1ccc(-c2ccccc2O[C@H]2O[C@H](CO)[C@@H](O)[C@@H](O)[C@@H]2O)cc1

- IC50 (E-selectin): 3 mM
- IC50 (P-selectin): 2 mM
- IC50 (L-selectin): 2 mM
SMILES: CC(=O)N[C@H]1[C@H]([C@H](O)[C@H](O)CO)O[C@@](O[C@H]2[C@@H](O)[C@@H](CO)O[C@@H](O[C@@H]([C@H](O[C@@H]3O[C@@H](C)[C@@H](O)[C@@H](O)[C@@H]3O)[C@H](C=O)NC(C)=O)[C@H](O)CO)[C@@H]2O)(C(=O)O)C[C@@H]1O [SIALYL LEWIS X]

- IC50 (E-selectin): 8 mM
- IC50 (P-selectin): 6.9 mM
- inhibition [7]: 0%
SMILES: Cc1cc(-c2ccccc2O[C@H]2O[C@H](CO)[C@@H](O)[C@@H](O)[C@@H]2O)cc(C)c1OCC(=O)O

- inhibition [8]: 20%
- IC50 (E-selectin): 6.1 mM
- IC50 (P-selectin): 20 mM
SMILES: O=C(O)COc1ccc(-c2ccccc2O[C@H]2O[C@H](CO)[C@@H](O)[C@@H](O)[C@@H]2O)cc1

- IC50 (E-selectin): 2 mM
- IC50 (P-selectin): 2.6 mM
- IC50 (L-selectin): 1 mM
SMILES: O=C(O)Cc1cccc(-c2ccccc2O[C@H]2O[C@H](CO)[C@@H](O)[C@@H](O)[C@@H]2O)c1

- IC50 (E-selectin): 15.8 mM
- inhibition [2]: 15%
SMILES: O=C(O)CC[C@H](NC(=O)c1cccc(-c2ccccc2O[C@H]2O[C@H](CO)[C@@H](O)[C@@H](O)[C@@H]2O)c1)C(=O)O

- IC50 (E-selectin): 7 mM
- IC50 (L-selectin): 1.5 mM
- inhibition [13]: 40%
SMILES: N#CCc1cccc(-c2ccccc2O[C@H]2O[C@H](CO)[C@@H](O)[C@@H](O)[C@@H]2O)c1
